Source: the EternaBench riboswitch data

Test system: MS2 coat protein
Experiment: apparent Kd, MS2 coat protein; higher = weaker binding; RNA-MaP array; FMN 200 µM where present
How it was run: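 Stalled E. coli RNA polymerase transcribed the designs on Illumina sequencing-chip clusters. SNAP-549-labelled MS2 coat protein was titrated from 0.7 or 1.5 nM, doubling to 3 µM, without and then with constant ligand, in 100 mM Tris-HCl pH 7.5, 80 mM KCl, 4 mM MgCl2, BSA, DTT, yeast tRNA and Tween-20. Per-cluster binding curves were fitted to green signal normalised to red-channel RNA signal and control-cluster median Fmax. The apparent Kd is the median of the filtered fits.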

[1] = designed as: OFF switch for flavin mononucleotide, no ligand
[2] = ligand present: flavin mononucleotide, designed as: OFF switch for flavin mononucleotide
[3] = designed as: ON switch for flavin mononucleotide, no ligand
[4] = ligand present: flavin mononucleotide, designed as: ON switch for flavin mononucleotide

Sequence	apparent Kd [1]	apparent Kd [2]	apparent Kd [3]	apparent Kd [4]
UUUUUACGAGGAUAUCGAUUGUGGUACAUGAGGAUCACCCAUGUAUGUGAUAUUGUAUUUCGAGAAGGCGUUCAGU	19.3 nM	17.8 nM	–	–
AAAUUUGACGAAGGAUAUGGAUACAUGAGGAUCACCCAUGUUUAUUUUGUGAUUUUGUUUAAGUACCAGAAGGUCGAAUACAUA	39 nM	63.9 nM	–	–
UUGGUGUACGUAGGAUAUGUAGGAUAUUCCUACAUGAGGAUCACCCAUGUUUACAUGGAAGAAGGACAGAAGGACGUGCACCAU	–	–	1280 nM	15.2 nM
UUUACUUACGAAGGAUAUGGUUACAUGAGGAUCACCCAUGUAUGUAUAAUGAUCUAGUAUUUUAACCAGAAGGUCGUGAUUAUU	39.3 nM	64.6 nM	–	–
UUGCGGUCAGGAUAUGCAUGGCGGGACUUGCGUCGUGGCGUGGAGAAGGGACAUGAGGAUCACCCAUGUGGAGC	54.5 nM	59.9 nM	–	–
UUUCCACAUGAGGAUCACCCAUGUGAGGAUAUGGAGCGCGACCGCGCGGUCGCGUACACCAGAAGGCGCAUGAU	31.9 nM	91 nM	–	–
GCAUGCAAGUAGAAGGUCGGAUAUUUUGAUACCGAAGGAUAUACAGAAUCAUAUCCACAUGAUAACAUGAGGAUCACCCAUGUA	21.4 nM	26.7 nM	–	–
ACAUGGAAUACAGGAUAUGUAAGUUUUAAGUGGAUUGGUUAUUACUUUACAACAGAAGGGUAAUACAUGAGGAUCACCCAUGUA	–	–	30.1 nM	25.3 nM
UCUAUGUAGAUUCGUCAAUACAGUAAGGAUAUGAGAUACAUGAGGAUCACCCAUGUGCAUGUGGAUUAGAAGGUACAAUUAACU	83.7 nM	73.9 nM	–	–
AAAAUGUCAGGAUAUGCGAAGGCGUCUGACGGACGAGGAUUGCAGAAGGGACAUGAGGAUCACCCAUGUAAAAA	54.5 nM	138 nM	–	–
UUUGUAAUGUCAGGAUAUAUUAUAAGUCAGACUGUAGAAGGGAUAAUUAUACUCAUGUACAUGAGGAUCACCCAUGUUAAAUAU	–	–	97.1 nM	53.2 nM
CCACUCGAGCAGAAGGCAAUGAGGGUUAUACAUUGAGGAUAUGCUACGUAUGUGGUACAUGAGGAUCACCCAUGUAGCCUAUCU	–	–	389 nM	21.3 nM
GUAUUUUAAGUAAGGAUAUACCUCUGGAAACAGAGGUAGAAGGUACAUGAGGAUCACCCAUGUUUCUCUUUUGG	17 nM	23.6 nM	–	–
AAAACAUGAGGAUCACCCAUGUAAAGAUCGGUUGAUGAAGGUGAGGAUAUACAAAACUUUAUGGAGUAGAAGGCACUGGGUUGA	–	–	109 nM	59.3 nM
ACAGCAGUAGGAUAUACAUCACCAUCCGACCGUUGAUUUCAACAUGAGGAUCACCCAUGUAGAAGGGCUAGUUG	93.2 nM	65.7 nM	–	–
UGGUUUAGUGUUAGGAUAUAAUCCGAAGUCAGCGAUUAGAAGGAACAUGAGGAUCACCCAUGUUUUAGAUAACC	16 nM	16.9 nM	–	–
AUUGUAAUGUCAGGAUAUAUUAUAUUUUACAUAGUAGAAGGGAUAAUUAUACUCAUGUACAUGAGGAUCACCCAUGUUAAAUAU	–	–	179 nM	29.6 nM
CUGUUAUAGGUCCAGAAUUACAACAUGAGGAUCACCCAUGUGCAGGAUAUCGGGUUAAUAAACGACGAGAAGGGCAUAGUCACG	35.6 nM	104 nM	–	–
GAGUGCUGAGGAUAUACAUGAGGAUCACCCAUGUGCUUCAGCUAGGAGACUAGCAUUGGUAGAAGGCAGUACUC	11.2 nM	46 nM	–	–
UGUGAGUUGAUGUUAGAUAGGAGAACAUGAGGAUCACCCAUGUAGGAUAUUCAAAGACGAAGAUAGAAGAAGGACAUAGGUAUC	24.8 nM	66.2 nM	–	–
AUUUAUGGCCAGAAGGACAUGAGGAUCACCCAUGUAGGAUAUGGACGAUUUUGCUCGGCGGUUUUUUUAGGAAGCACCGGUGGU	–	–	12.4 nM	7.14 nM
AGAGUGACAGGAUAUUGGAUUCCUAACAUGAGGAUCACCCAUGUAGUACGGUACUACUGUCAAGAAGGGUCACUCU	75.8 nM	68.8 nM	–	–
CUUUUGUGAGGAUAUUCGUAGUAGGGUCAUGGUACUAUUACGGAGAAGGCACAUGAGGAUCACCCAUGUUCCUU	15.4 nM	45.1 nM	–	–
AGUAAGAUGCAGAAGGUGUUAGCUAGAGCUACGACAUGAGGAUCACCCAUGUACUAGAAACAGUACAAGGAUAUGCAUCUUACA	–	–	18.1 nM	6.28 nM
GGGUACAUCGGAGGAUAUCAUGUAAAUACAUGAGGAUCACCCAUGUCGAUGGAGACAUCGGACAUUGAGAAGGCCGAUGUACCG	–	–	29.2 nM	5.79 nM
AAACAUGUCCGAGGAUAUCUGGAAACAUUUUCAAGAGAAGGCGGACAUGAGGAUCACCCAUGUCUCUCCUCAUCAACUACAUAU	8.09 nM	59.4 nM	–	–
UAUAUAUAGUAAGGAUAUGUAAUAAUUUUAUAAACAGAAGGUACUGACAUGAGGAUCACCCAUGUUUUAGUGUGGGCAUGUAGA	83.9 nM	151 nM	–	–
UAUAAGUCUCAUGUAACAUGAGGAUCACCCAUGUCAUAUUGUAGAAGGAUGAUAAUAUGUAUAUCAUAGGAUAUACUAUAUGUU	20.9 nM	19.6 nM	–	–

Sequence	apparent Kd [1]	apparent Kd [2]	apparent Kd [3]	apparent Kd [4]
GUCAGCUCGUGAGGAUAUACAACACUGCUUCGGCAGUGUGUUAAGAUCACAUGAGGAUCACCCAUGUAGAAGGCACGAGCUGAU	7.69 nM	88.9 nM	–	–
GUAGCAUCAAUUAUACAUGAGGAUCACCCAUGUUACAUGGGUAAGGAUAUUGAGGUUAUUAUUGGCAAGAAGGUACUAUGCUAC	–	–	409 nM	168 nM
AAACAUGUCCGAGGAUAUCUGGAAACAUUUUCAAGAGAAGGCGGACAUGAGGAUCACCCAUGUCUCUCCUCAUCCACUACAAAU	9.59 nM	60.6 nM	–	–
GAUUAACAUGAGGAUCACCCAUGUCGUUUUAUGGGAGGAUAUACGUGGACCGUAGUCCGCGUAGAAGGCCUAAUUG	–	–	125 nM	30.4 nM
GGACAGCGAGGAUAUACGUGUACGUUAUCCUCUAUGGGUCAACAUGAGGAUCACCCAUGUAGAAGGCGCAUAAU	19.4 nM	28.1 nM	–	–
AGAUGACAAAGUCAUCUCUGACAGACAUGAGGAUCACCCAUGUAGGAUAUGCUACUCAAAGAGUAGCAGAAGGACAUGUGUCUU	32.3 nM	183 nM	–	–
GUGAGGUAAGGAUAUAGUAGUGAAGGUAAGAUAUGAGAAUGCUAGAAGGUACAUGAGGAUCACCCAUGUUCGGG	117 nM	116 nM	–	–
UGCCGGAGCAGAGGAUAUUACAUGAGGAUCACCCAUGUAUGAACCAAUAGCUGGAAACAGCAAUGUAAGAAGGCUGCUCCGACA	13.4 nM	144 nM	–	–
UAUUAGUGAGGAUAUGGUAAAGAUAAGAUGAUGAAAGAACUCCAGAAGGCACAUGAGGAUCACCCAUGUAGUAG	21.8 nM	24.6 nM	–	–
AAUAAACAUGAGGAUCACCCAUGUGAGGAUAUGGUAUUAUUUGGACAGUUAUGAUAUACCAGAAGGCACAAAUA	28 nM	46.8 nM	–	–
CCACGUCACAUUUACAUGAGGAUCACCCAUGUCGAAAGACAUGAGGAUAUGCAUCCUAAUUGGAUGCAGAAGGCAUGGACGUGG	–	–	276 nM	274 nM
GUCAGCUCGCGAGGAUAUACAACACUGCUUCGGCAGUGUAUUAAGAUCACAUGAGGAUCACCCAUGUAGAAGGCACGAGCUGAU	10.4 nM	145 nM	–	–
ACAAAUUACUACCAGACAUGAGGAUCACCCAUGUCUCCACCCAGAAGGGCGACUCUGAGCACAGCGCAGGAUAUGGGUGUUCCA	–	–	59.8 nM	13.5 nM
AACCCUUGAGGAUAUUAAACAAAUCACAUGAGGAUCACCCAUGUGCAUACCUCGUGGCUUUGAGAAGGCAGUCGGG	34.9 nM	39.2 nM	–	–
AGAUUCAUGGCCCGUUCGGGCUCACAUGAGGAUCACCCAUGUGAGGAUAUGAUGUACCUGAUUCAUCAGAAGGCGCAUGCGAAA	7.69 nM	20.8 nM	–	–
GGUACCAACACAGGAUAUGCAAUCCUUUGGGUUGCAGAAGGGUGAAACAUGAGGAUCACCCAUGUGGUGCCAGGGCGUGAGCCC	–	–	1290 nM	104 nM
AAGAUGCGGGUAGGAUAUGGAAAUUAAUAAAGACCAGAAGGACUGGUCACACAACAUGAGGAUCACCCAUGUGUGUGUUGUGAA	11.9 nM	10.4 nM	–	–
AGCCACAGAGGAUAUACAUACAUCCAGUGGUAAAGAAUACUACAUGAGGAUCACCCAUGUAGAAGGCUGUGGCA	25.3 nM	145 nM	–	–
UCCUUGUCCUGAGGAUAUCCGCGGUUCCCAAAAGGAGAAGGCAGGACAUGAGGAUCACCCAUGUACCCAGAGAACGUGCAGAGU	19.2 nM	129 nM	–	–
ACGUGUCGUGUAGGAUAUGACACAGGAAACUGGUCAGAAGGACAUGAGGAUCACCCAUGUAAAAUGUUCAAGAAUAACGUAUGC	43.3 nM	108 nM	–	–
ACAUGAGGAUCACCCAUGUAAUGAUGGGUACUAUAUUAUUCGUAGGAUAUCGUUGUUAGUUUGUGCGAGAAGGACGAUUGCUUU	871 nM	1060 nM	–	–
AUGACUCUAGGAUAUUAGCGGGCCUACAUGAGGAUCACCCAUGUCGUGUCGCGGGUAUGCUGAGAAGGAGAGCACA	14.2 nM	17.9 nM	–	–
AAAAAGUCAGGAUAUAUCAAAAAAAAAGAAAAAAAAAAAAGAUAGAAGGGACAUGAGGAUCACCCAUGUAAAAA	50.9 nM	42.1 nM	–	–
GGUACGCAUGUAGGAUAUCGAGCUCAAAGAGCUCGAGAAGGACAUGAGGAUCACCCAUGUCGUCACAGACAGUGACGGCGUACC	20 nM	38.7 nM	–	–
GCACUUUUAUUUGAACCGUUUCGAACAUGAGGAUCACCCAUGUAGGAUAUGCUAAAAGUUGUGAUGCAGAAGGACAUUAAGUGC	6.94 nM	7.5 nM	–	–
UUUUAACAUGAGGAUCACCCAUGUGAGGAUAUCGAAAUUUAUAUUAAUAUUUUUAUAUCGAGAAGGCACAUUUU	92.8 nM	78.4 nM	–	–
CUGUUAUAGGUCCAGAAUUACAACAUGAGGAUCACCCAUGUGCAGGAUAUCGGGAUAAUAAACGACGAGAAGGGCAUAGUCACG	16.9 nM	24.5 nM	–	–
